High-throughput results deposited in PubChem by several laboratories.
Compounds with a hit are over-represented: about 0.89% of the library has one in this group of screens.
L929 necroptosis: L929 zVAD cell death inhibition. AID 1377. viability rescue, % at 10 µM. L929 zVAD necroptosis rescue, ATP luminescence, 24 h; with zVAD 60 µM. hit rate 0.38% among 220,000;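 active = activation, scaled between plate controls, above about 75%, limit read from the data; inactive = activation under that limit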;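 note: 0% = zVAD with DMSO and 100% = DMSO alone without zVAD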
HSV augment: HSV replication enhancement. HSV replication augmentation in cells, fold increase. hit rate 0.005% among 220,000. AID 1956. maximum fold increase; in the data active = maximum fold increase above about 1.5; tested in PC3 cells
E-sel TNF inh: blocks E-selectin expression induced by TNF alpha. HUVEC TNFa-induced E-selectin immunofluorescence, high content. inhibition, % at 2 µM. hit rate 0.71% among 120,000. AID 1246;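 active = inhibition above the batch mean plus 3 SD, and confirmed as a hit on visual image review, cut at about 43% in these data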;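 note: 0% = TNF-stimulated DMSO wells and 100% = unstimulated control wells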
TNF death inh: TNF-alpha cell death inhibition in Jurkat FADD-/- cells; Jurkat FADD-/- TNF necroptosis rescue, ATP luminescence, 24 h; 0 = TNF only, 100 = no-TNF cells; activation (protection from cell death), % at 10 µM; hit rate 0.068% among 220,000;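 active = activation, meaning protection from cell death, of at least 50% relative to plate controls; inactive = activation below 50%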;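 note: necroptosis triggered by 40 ng/mL TNF-alpha added together with compound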
Mdm2 ligase inh: inhibitors of human Mdm2 E3 ubiquitin ligase. Q00987. cell-based MDM2 ubiquitination luciferase reporter, 2 h; 0 = plate control, 100 = twice control, blank-subtracted. signal enhancement, % at 5 µM. hit rate 0.11% among 210,000;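 active = signal enhancement of 30% or more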;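 note: luminescence tracks abundance of the self-degrading MDM2-luciferase fusion protein; higher signal means inhibition of MDM2 E3 ligase activity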
Target sequence (Q00987 whole entry, looked up, the tested form may be a part): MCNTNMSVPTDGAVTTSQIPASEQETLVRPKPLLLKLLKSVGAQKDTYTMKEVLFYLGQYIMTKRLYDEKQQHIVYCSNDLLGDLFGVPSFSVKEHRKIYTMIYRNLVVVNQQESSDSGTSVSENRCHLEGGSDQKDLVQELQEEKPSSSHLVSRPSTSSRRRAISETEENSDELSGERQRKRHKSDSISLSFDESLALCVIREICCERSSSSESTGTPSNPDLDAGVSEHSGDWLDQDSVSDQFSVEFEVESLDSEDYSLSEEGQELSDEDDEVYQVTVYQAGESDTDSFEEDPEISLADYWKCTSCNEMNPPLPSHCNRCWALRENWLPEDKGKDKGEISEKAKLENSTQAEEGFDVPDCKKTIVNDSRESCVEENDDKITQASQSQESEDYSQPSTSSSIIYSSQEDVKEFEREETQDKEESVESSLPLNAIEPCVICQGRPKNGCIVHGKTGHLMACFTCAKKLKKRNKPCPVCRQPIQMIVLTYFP
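Timing – 2 h compound exposure at 37 °C · Assay system – mammalian cells stably expressing self-ubiquitinating, self-degrading MDM2 E3–luciferase fusion · Amount – 2000 cells seeded into each well · Measure – % luminescence enhancement versus blank-corrected plate control mean · Measured by – SteadyLite luminescence, 15 min reagent step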
zVAD necrop conf: confirmed blocker of zVAD induced death in L929 cells | shares compounds with L929 necroptosis | L929 zVAD-induced necroptosis rescue, ATP luminescence, 24 h | activation (protection from necroptosis), % at 10 µM | hit rate 16% among 760;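 active = mean protection from necroptosis of at least 50% over duplicate tests; inactive = mean protection below 50%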;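 note: 0% = cells with zVAD alone and 100% = vehicle cells without zVAD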
Numbers without * were called inactive.

For N#C/C(=C(\O)c1ccco1)c1ccccn1 the results were L929 necroptosis 105*, HSV augment inactive, TNF death inh 29, Mdm2 ligase inh -8 and zVAD necrop conf 57*.
`Cc1ccc(/C=N\Nc2nc3ccc(Cl)cc3[nH]2)o1` gave L929 necroptosis 86*, HSV augment inactive, E-sel TNF inh 3, TNF death inh 9, Mdm2 ligase inh -18 and zVAD necrop conf 78*.
Screening c1ccc(-n2cnc3cc(NCc4ccccn4)ccc32)cc1 returned L929 necroptosis 76*, HSV augment inactive, E-sel TNF inh -26, TNF death inh -1, Mdm2 ligase inh -25 and zVAD necrop conf 63*.
O=c1[nH]c2ccccc2c2ccccc12 was read as L929 necroptosis 79*, HSV augment inactive, E-sel TNF inh 11, TNF death inh -1, Mdm2 ligase inh -14 and zVAD necrop conf 2.
CCCCNC(=S)Nc1cc([N+](=O)[O-])ccc1C was read as L929 necroptosis 1, HSV augment inactive, TNF death inh -2 and Mdm2 ligase inh -2.
Screening Cc1ccc2c(CN3CCOCC3)cc(=O)oc2c1 returned L929 necroptosis 2, HSV augment inactive, TNF death inh 3 and Mdm2 ligase inh -11.
O=C(NCc1ccccc1)NCc1cccs1 was read as L929 necroptosis 2, HSV augment inactive, TNF death inh 1 and Mdm2 ligase inh -16.
O=C(CSc1nc2ccc(Nc3nc(N4CCOCC4)nc(N4CCOCC4)n3)cc2s1)N1CCOCC1 was read as L929 necroptosis 3, HSV augment inactive, E-sel TNF inh -12, TNF death inh 3 and Mdm2 ligase inh -3.
`COc1ccc(NC(=O)c2cc(-c3ccco3)nc3ccccc23)cc1S(=O)(=O)N1CCOCC1` gave L929 necroptosis 1, HSV augment inactive, TNF death inh -13 and Mdm2 ligase inh -18.
Screening N#Cc1cc2sc3nc4ccccc4n3c2cc1C#N returned L929 necroptosis 0, HSV augment inactive, E-sel TNF inh -4, TNF death inh -1 and Mdm2 ligase inh -12.
CCOC(=O)c1cc(-c2ccccc2)sc1NC(=O)C(C)C was read as L929 necroptosis -1, HSV augment inactive, E-sel TNF inh -66, TNF death inh 2 and Mdm2 ligase inh -13.
For O=c1[nH]c(SCc2cccc(Cl)c2)nc2[nH]ncc12 the results were L929 necroptosis 1, HSV augment inactive, TNF death inh 0 and Mdm2 ligase inh -13.
CCOC(=O)c1ccc2[nH]c3c(c2c1)CCCC3O (configuration not stated) was read as L929 necroptosis 76*, HSV augment inactive, E-sel TNF inh 14, TNF death inh 7, Mdm2 ligase inh 13 and zVAD necrop conf 41.
For O=C(OCn1ncc(Cl)c(Cl)c1=O)c1ccc(F)cc1 the results were L929 necroptosis 78*, HSV augment inactive, E-sel TNF inh 100*, TNF death inh -25, Mdm2 ligase inh -17 and zVAD necrop conf 53*.
For O=C(CC1C(=O)NCCN1Cc1c(F)cccc1Cl)NCCCn1cccn1 (configuration not stated) the results were L929 necroptosis 0, HSV augment inactive, TNF death inh 0 and Mdm2 ligase inh -95.
Screening Cc1nc2cc(NC(=O)Nc3ccc(Br)cc3)ccc2o1 returned L929 necroptosis 80*, HSV augment inactive, TNF death inh 1, Mdm2 ligase inh -12 and zVAD necrop conf 1.
`CCOC(=O)c1sc2nc(CSc3nc4ccccc4n3CC)[nH]c(=O)c2c1C` gave L929 necroptosis 0, HSV augment inactive, E-sel TNF inh 77*, TNF death inh -3 and Mdm2 ligase inh -2.
`CCC(C)[C@H](NC(=O)Nc1cccc(OC)c1)C(=O)OC` (some centres not stated) gave L929 necroptosis 0, HSV augment inactive, E-sel TNF inh 8, TNF death inh -2 and Mdm2 ligase inh -28.
Cc1ccc([N+](=O)[O-])c(NC2OC(CO)C(O)C2O)c1 (configuration not stated) was read as L929 necroptosis 0, HSV augment inactive, TNF death inh 0 and Mdm2 ligase inh -16.
`CCC(=O)N1CCc2cc(Br)cc(S(=O)(=O)NCc3ccco3)c21` gave L929 necroptosis 1, HSV augment inactive, E-sel TNF inh 79*, TNF death inh 2 and Mdm2 ligase inh 1.
`S=C(NC1CCCC1)N1CCN(C/C=C/c2ccccc2)CC1` gave L929 necroptosis 3, HSV augment inactive, TNF death inh 1 and Mdm2 ligase inh -7.
Screening CC(C)(C)C1=CC(=Nc2ccccc2N)C=C(C(C)(C)C)C1=O returned L929 necroptosis 1, HSV augment inactive, TNF death inh 1 and Mdm2 ligase inh -13.
`O=S(=O)(NCC(c1ccco1)N1CCN(c2ccc(F)cc2)CC1)c1ccc(F)cc1` (configuration not stated) gave L929 necroptosis 1, HSV augment inactive, TNF death inh 1 and Mdm2 ligase inh -8.
NS(=O)(=O)c1ccc(N/C=C/C(=O)c2ccc(Br)cc2)cc1 was read as L929 necroptosis 76*, HSV augment inactive, TNF death inh -1, Mdm2 ligase inh -9 and zVAD necrop conf 16.
For CCc1nc(NC(=O)NS(=O)(=O)c2ccccc2C(=O)OC)nc(OC)n1 the results were L929 necroptosis 0, HSV augment inactive, TNF death inh 1 and Mdm2 ligase inh -16.
Screening CC(C)(C)c1ccc(C(=O)Nc2ccc(S(N)(=O)=O)cc2)cc1 returned L929 necroptosis 83*, HSV augment inactive, TNF death inh 0, Mdm2 ligase inh 4 and zVAD necrop conf 34.
Screening CCn1cnc2sc(C)c(C)c2c1=O returned L929 necroptosis 2, HSV augment inactive, E-sel TNF inh 4, TNF death inh -4 and Mdm2 ligase inh 7.
`NC(=S)NC(=O)/C=C/c1ccccc1` gave L929 necroptosis 83*, HSV augment inactive, E-sel TNF inh -22, TNF death inh 19, Mdm2 ligase inh 1 and zVAD necrop conf 1.
For O=C(CCl)Nc1c[nH]c(=O)[nH]c1=O the results were L929 necroptosis 81*, HSV augment inactive, E-sel TNF inh -40, TNF death inh 44, Mdm2 ligase inh -9 and zVAD necrop conf 12.
`CCC(C)(C)n1nnnc1C(c1ccc(OC)c(OC)c1)N1CCN(c2cccc(OC)c2)CC1` (configuration not stated) gave L929 necroptosis 0, HSV augment inactive, E-sel TNF inh 19, TNF death inh 1 and Mdm2 ligase inh -13.
`CC(C)OCCCNC(=S)Nc1ccc(S(N)(=O)=O)cc1` gave L929 necroptosis 75*, HSV augment inactive, TNF death inh 3, Mdm2 ligase inh 11 and zVAD necrop conf 2.
O=C(/C=C/c1ccncc1)c1ccc(NC(=O)c2ccccc2F)cc1 was read as L929 necroptosis 15, HSV augment inactive, E-sel TNF inh 15, TNF death inh -3 and Mdm2 ligase inh -7.
